Test results taken from ChEMBL document CHEMBL4715796, “Discovery of Chromane Containing Hepatitis C Virus (HCV) NS5A Inhibitors with Improved Potency against Resistance-Associated Variants” (J Med Chem, 2016).
Substitutions are numbered along the chain they refer to.

Columns and labels:
[1] = tested on: Huh-7; experiment: Inhibition of NS5A in Hepatitis C virus subtype 4a infected in human HuH7 cells assessed as reduction in viral replication by luciferase reporter gene assay; type: cell-based
How it was run: (§1)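 Transient replicon assay with GT1a-H77, GT1b-Con1 or chimeric replicons, electroporated into a Huh7-derived cell line. Percent inhibition of replication, read as a drop in luciferase signal, was calculated at each concentration to give EC90. Values are means of at least two experiments.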

[2] = tested on: Huh-7; experiment: Inhibition of NS5A in Hepatitis C virus subtype 1b infected in human HuH7 cells assessed as reduction in viral replication by luciferase reporter gene assay; type: cell-based; how it was run: as §1
[3] = tested on: Huh-7; experiment: Inhibition of NS5A in Hepatitis C virus subtype 2b infected in human HuH7 cells assessed as reduction in viral replication by luciferase reporter gene assay; type: cell-based; how it was run: as §1
[4] = tested on: Huh-7; experiment: Inhibition of NS5A in Hepatitis C virus subtype 1a infected in human HuH7 cells assessed as reduction in viral replication by luciferase reporter gene assay; type: cell-based; how it was run: as §1
[5] = tested on: Nonstructural protein 5A (Hepatitis C virus), Q5L478 [UNDEFINED MUTATION]; experiment: Inhibition of NS5A L31V mutant in Hepatitis C virus subtype 1a infected in human HuH7 cells assessed as reduction in viral replication by luciferase reporter gene assay; type: cell-based; conditions: Huh-7
How it was run: (§2)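 NS5A resistance variants engineered into GT1a-H77 or GT1b-Con1 replicons. Each variant replicon is transfected transiently by electroporation into a Huh7-derived cell line. Percent inhibition is taken from the drop in luciferase signal at each compound concentration, and EC90 is calculated from these. Values are means of at least two experiments.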

[6] = tested on: Huh-7; experiment: Inhibition of NS5A in Hepatitis C virus subtype 3a infected in human HuH7 cells assessed as reduction in viral replication by luciferase reporter gene assay; type: cell-based; how it was run: as §1
[7] = tested on: T1, Nonstructural protein 5A (Hepatitis C virus), Q5L478 [Y93H]; experiment: Inhibition of NS5A Y93H mutant in Hepatitis C virus subtype 1a infected in human HuH7 cells assessed as reduction in viral replication by luciferase reporter gene assay; type: cell-based; conditions: Huh-7; how it was run: as §2
T1 sequence (whole entry): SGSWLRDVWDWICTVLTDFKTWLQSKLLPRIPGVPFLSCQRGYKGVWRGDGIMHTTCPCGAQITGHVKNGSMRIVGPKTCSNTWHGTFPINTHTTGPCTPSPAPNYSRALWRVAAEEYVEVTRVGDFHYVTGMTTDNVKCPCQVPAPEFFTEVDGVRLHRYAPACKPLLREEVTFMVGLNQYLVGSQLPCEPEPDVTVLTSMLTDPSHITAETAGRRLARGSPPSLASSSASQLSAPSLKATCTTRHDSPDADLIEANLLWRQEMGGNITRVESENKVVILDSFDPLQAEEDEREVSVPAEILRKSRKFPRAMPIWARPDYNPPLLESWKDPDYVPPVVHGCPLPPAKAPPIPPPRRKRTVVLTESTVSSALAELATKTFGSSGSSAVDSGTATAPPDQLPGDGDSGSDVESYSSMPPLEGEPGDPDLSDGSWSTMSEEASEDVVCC

[8] = tested on: Huh-7; experiment: Inhibition of NS5A in Hepatitis C virus subtype 2a infected in human HuH7 cells assessed as reduction in viral replication by luciferase reporter gene assay; type: cell-based; how it was run: as §1
[9] = Oral bioavailability in male Wistar Han rat at 10 mg/kg post overnight fasting measured upto 24 hrs by LC-MS/MS analysis; type: ADME, organism-based; conditions: in vivo
How it was run: (§3)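 Overnight-fasted male Wistar Han rats or Beagle dogs, two animals per group, 24 h study. IV in 60% PEG200 (rat 2 mg/kg, dog 1 mg/kg). PO in 10% Tween (rat 10 mg/kg, dog 5 mg/kg). Blood sampled up to 24 h, plasma separated by centrifugation, and drug measured by LC/MS. MRT reported for the IV route.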

[10] = Drug concentration in male Wistar Han rat at 10 mg/kg, po measured after 24 hrs by LC/MS analysis; type: ADME, organism-based; conditions: in vivo, read-out: Drug uptake; how it was run: as §3
[11] = Half-life in male Wistar Han rats at 2 mg/kg, iv administered post overnight fasting measured upto 24 hrs by LC-MS/MS analysis; type: ADME, organism-based; conditions: rat, in vivo; how it was run: as §3
[12] = Selectivity ratio of EC90 for inhibition of NS5A in Hepatitis C virus subtype 1b infected in human HuH7 cells assessed as reduction in viral to EC90 for inhibition of NS5A in Hepatitis C virus subtype 1a; type: cell-based
How it was run: (§4)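 Fold shift calculated against the GT1a EC90, using EC90 values from the luciferase replicon assay in Huh7-derived cells.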

[13] = Selectivity ratio of EC90 for inhibition of NS5A in Hepatitis C virus subtype 2b infected in human HuH7 cells assessed as reduction in viral to EC90 for inhibition of NS5A in Hepatitis C virus subtype 1a; type: cell-based
[14] = Selectivity ratio of EC90 for inhibition of NS5A L31V mutant in Hepatitis C virus subtype 1a infected in human HuH7 cells assessed as reduction in viral to EC90 for inhibition of NS5A in Hepatitis C virus subtype 1a; type: cell-based
How it was run: (§5)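 Fold shift is calculated against the GT1a EC90. The variant EC90 comes from a transient replicon assay: the NS5A variant is introduced into a GT1a-H77 or GT1b-Con1 replicon and electroporated into Huh7-derived cells. The read-out is reduced luciferase signal. EC90s are means of at least two experiments.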

[15] = AUC in male Wistar Han rats at 10 mg/kg, po administered post overnight fasting measured upto 24 hrs by LC-MS/MS analysis; type: ADME, organism-based; design: route oral, dose 10 mg/kg, time <=24; conditions: rat, in vivo; how it was run: as §3
[16] = Cmax in male Wistar Han rats at 10 mg/kg, po administered post overnight fasting measured upto 24 hrs by LC-MS/MS analysis; type: ADME, organism-based; design: route oral, dose 10 mg/kg, time <=24; conditions: rat, in vivo; how it was run: as §3
[17] = Selectivity ratio of EC90 for inhibition of NS5A in Hepatitis C virus subtype 3a infected in human HuH7 cells assessed as reduction in viral to EC90 for inhibition of NS5A in Hepatitis C virus subtype 1a; type: cell-based
[18] = Selectivity ratio of EC90 for inhibition of NS5A in Hepatitis C virus subtype 4a infected in human HuH7 cells assessed as reduction in viral to EC90 for inhibition of NS5A in Hepatitis C virus subtype 1a; type: cell-based; how it was run: as §4
[19] = Selectivity ratio of EC90 for inhibition of NS5A Y93H mutant in Hepatitis C virus subtype 1a infected in human HuH7 cells assessed as reduction in viral to EC90 for inhibition of NS5A in Hepatitis C virus subtype 1a; type: cell-based; how it was run: as §5
[20] = Clearance in male Wistar Han rats at 2 mg/kg, iv administered post overnight fasting measured upto 24 hrs by LC-MS/MS analysis; type: ADME, organism-based; conditions: rat, in vivo; how it was run: as §3
[21] = Selectivity ratio of EC90 for inhibition of NS5A L31V mutant in Hepatitis C virus subtype 1b to EC90 for Selectivity ratio of EC90 for inhibition of NS5A in Hepatitis C virus subtype 1a; how it was run: as §5
[22] = tested on: Hepatitis C virus subtype 1a; experiment: Selectivity ratio of EC90 for inhibition of NS5A Q30D mutant in Hepatitis C virus subtype 1a to EC90 for Selectivity ratio of EC90 for inhibition of NS5A in Hepatitis C virus subtype 1a; how it was run: as §5
[23] = tested on: Nonstructural protein 5A (Hepatitis C virus), Q5L478 [UNDEFINED MUTATION]; experiment: Inhibition of NS5A L31V mutant in Hepatitis C virus subtype 1b; how it was run: as §2
[24] = tested on: T1, Nonstructural protein 5A (Hepatitis C virus), Q5L478 [Y93H]; experiment: Inhibition of NS5A Y93H mutant in Hepatitis C virus subtype 1b; how it was run: as §2
[25] = Selectivity ratio of EC90 for inhibition of NS5A Y93H mutant in Hepatitis C virus subtype 1b to EC90 for Selectivity ratio of EC90 for inhibition of NS5A in Hepatitis C virus subtype 1a; how it was run: as §5
[26] = tested on: Nonstructural protein 5A (Hepatitis C virus), Q5L478 [UNDEFINED MUTATION]; experiment: Inhibition of NS5A Q30R mutant in Hepatitis C virus subtype 1a; how it was run: as §2
[27] = tested on: Hepatitis C virus subtype 1a; experiment: Selectivity ratio of EC90 for inhibition of NS5A Y93N mutant in Hepatitis C virus subtype 1a to EC90 for Selectivity ratio of EC90 for inhibition of NS5A in Hepatitis C virus subtype 1a; how it was run: as §5
[28] = tested on: T2, Nonstructural protein 5A (Hepatitis C virus), Q5L478 [Y93N]; experiment: Inhibition of NS5A Y93N mutant in Hepatitis C virus subtype 1a; how it was run: as §2
T2 sequence (whole entry): T1 sequence (whole entry) with H93N

[29] = tested on: Hepatitis C virus subtype 1a; experiment: Selectivity ratio of EC90 for inhibition of NS5A Q30R mutant in Hepatitis C virus subtype 1a to EC90 for Selectivity ratio of EC90 for inhibition of NS5A in Hepatitis C virus subtype 1a; how it was run: as §5
[30] = tested on: Hepatitis C virus subtype 1a; experiment: Inhibition of NS5A Q30D mutant in Hepatitis C virus subtype 1a; how it was run: as §2

In the case of `COC(=O)N[C@H](C(=O)N1CCC[C@H]1c1ncc(-c2ccc3c(c2)OC(c2cccc(-c4ccccc4)c2)n2c-3cc3cc(-c4cnc([C@@H]5CCCN5C(=O)[C@@H](NC(=O)OC)C(C)C)[nH]4)ccc32)[nH]1)C(C)C` (mixture of isomers), the EC90 [1] is reported as 0.02 nM, the EC90 [2] is reported as 0.006 nM and the EC90 [3] is reported as 3.8 nM. The EC90 [4] was 0.005 nM, the EC90 [5] was 1 nM and the EC90 [6] was 0.3 nM. The EC90 [7] was 21 nM and the EC90 [8] was 0.004 nM.
Compound `COC(=O)N[C@H](C(=O)N1CCC[C@H]1c1ncc(-c2cc(F)c3c(c2)OC(c2ccc4c(c2)OC(C)(C)C4)n2c-3cc3cc(-c4cnc([C@@H]5CCCN5C(=O)[C@@H](NC(=O)OC)C(C)C)[nH]4)ccc32)[nH]1)C(C)C.O=C(O)C(F)(F)F.O=C(O)C(F)(F)F` (stereo partly specified) has a bioavailability [9] of 3%, an EC90 [1] of 0.003 nM and a concentration at 24 h [10] of 9 nM. It also gave an EC90 [2] of 0.004 nM, an EC90 [3] of 0.5 nM and a half-life [11] of 8.4 h. The EC90 [4] was 0.003 nM, the Selectivity ratio [12] was 1 and the Selectivity ratio [13] was 167. It also gave a Selectivity ratio [14] of 7, an AUC at 24 h [15] of 0.71 µM·h and an EC90 [5] of 0.02 nM. For the same compound, the Cmax [16] was 58 nM, the Selectivity ratio [17] was 2 and the EC90 [6] was 0.005 nM. It also gave an EC90 [7] of 0.2 nM, a Selectivity ratio [18] of 1 and a Selectivity ratio [19] of 67. The clearance [20] was 7 mL/min/kg.
`COC(=O)N[C@H](C(=O)N1CCC[C@H]1c1ncc(-c2cc(F)c3c(c2)OC(c2ccc4c(c2)OCCC42CC2)n2c-3cc3cc(-c4cnc([C@@H]5CCCN5C(=O)[C@@H](NC(=O)OC)C(C)C)[nH]4)ccc32)[nH]1)C(C)C.O=C(O)C(F)(F)F.O=C(O)C(F)(F)F` (stereo partly specified) showed a Selectivity ratio [21] of 2, a Selectivity ratio [22] of 400 and a bioavailability [9] of 2%. The EC90 [1] was 0.006 nM, the concentration at 24 h [10] was 1 nM and the EC90 [2] was 0.004 nM. It also gave an EC90 [3] of 0.2 nM, an EC90 [23] of 0.005 nM and a half-life [11] of 8.5 h. For the same compound, the EC90 [24] was 0.02 nM, the EC90 [4] was 0.003 nM and the Selectivity ratio [12] was 1. The Selectivity ratio [13] was 40, the Selectivity ratio [14] was 1 and the AUC at 24 h [15] was 0.24 µM·h. It also gave an EC90 [5] of 0.006 nM, a Selectivity ratio [25] of 7 and an EC90 [26] of 0.03 nM. For the same compound, the Cmax [16] was 29 nM, the Selectivity ratio [17] was 2 and the EC90 [6] was 0.01 nM. For the same compound, the Selectivity ratio [27] was 300, the EC90 [28] was 0.9 nM and the EC90 [7] was 0.1 nM. The Selectivity ratio [29] was 10, the Selectivity ratio [18] was 1 and the Selectivity ratio [19] was 20. For the same compound, the EC90 [30] was 1.2 nM and the clearance [20] was 15 mL/min/kg.
